“And” between values parts separate entries of the source, which are not always exact repeats. Equal values may be shown once. “Also recorded” adds a separate entry of the source.
How the values were obtained:
[1] = system: PC-3 derived prostate cancer xenografts; assay: PC-3 tumor xenograft model in nude mice; type: in vivo; conditions: 50 mg/kg daily intraperitoneal, two weeks
In short: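 Four-week-old nude mice were given PC-3 cells subcutaneously (10⁶ cells/mouse). At 400 mm³ tumour volume they were split into two groups (n = 5). Each group received test compound or vehicle (10% DMSO + 10% PEG400 + 80% saline) i.p. daily for two weeks. Caliper tumour volume and body weight were taken every 2–3 days. Tumours were harvested 12 h after the last dose.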

[2] = molecular target: T1, α1B-AR (Homo sapiens, UniProt P35368); assay: Western blot analysis of α1B-AR level in stably transfected HEK293 cells; type: cell-based; conditions: 12 h
T1 sequence (P35368 1-520): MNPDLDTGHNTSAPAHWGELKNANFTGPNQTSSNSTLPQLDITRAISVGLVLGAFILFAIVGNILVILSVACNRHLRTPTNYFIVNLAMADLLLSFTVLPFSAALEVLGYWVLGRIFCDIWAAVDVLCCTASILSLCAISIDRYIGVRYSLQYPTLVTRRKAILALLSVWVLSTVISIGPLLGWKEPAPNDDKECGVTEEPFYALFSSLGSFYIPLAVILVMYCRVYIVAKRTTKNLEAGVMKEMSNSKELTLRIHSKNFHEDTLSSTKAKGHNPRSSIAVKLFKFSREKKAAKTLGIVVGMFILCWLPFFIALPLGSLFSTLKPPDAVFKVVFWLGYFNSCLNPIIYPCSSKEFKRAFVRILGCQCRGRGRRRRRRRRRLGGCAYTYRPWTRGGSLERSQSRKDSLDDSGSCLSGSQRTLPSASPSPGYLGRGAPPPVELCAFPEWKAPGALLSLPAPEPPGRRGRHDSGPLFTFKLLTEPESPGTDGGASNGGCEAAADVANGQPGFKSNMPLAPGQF

[3] = system: PC-3 cells; assay: CCK-8 antiproliferation assay on PC-3 cells; type: cell-based; conditions: for IC50: Homo sapiens, PC-3, 48 h, read-out: antiproliferative activity IC50; for antiproliferation activity on PC-3 cells (in words): 1–100 μmol/L, 48 h
In short: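 PC-3 cells in RPMI-1640 with 10% FBS, 37 °C, 5% CO2. Seeded at 5000 cells/well, left 24 h, then exposed to test compound for 48 h; controls received DMSO only. CCK-8 reagent (WST-8/PMS) was added for 1 h at 37 °C and absorbance read at 450 nm. Viability was calculated against untreated-cell and cell-free blank wells.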

[4] = molecular target: T2, α1D-AR (Homo sapiens, UniProt P25100); assay: Western blot analysis of α1D-AR level in stably transfected HEK293 cells; type: cell-based; conditions: 12 h
T2 sequence (P25100 1-572): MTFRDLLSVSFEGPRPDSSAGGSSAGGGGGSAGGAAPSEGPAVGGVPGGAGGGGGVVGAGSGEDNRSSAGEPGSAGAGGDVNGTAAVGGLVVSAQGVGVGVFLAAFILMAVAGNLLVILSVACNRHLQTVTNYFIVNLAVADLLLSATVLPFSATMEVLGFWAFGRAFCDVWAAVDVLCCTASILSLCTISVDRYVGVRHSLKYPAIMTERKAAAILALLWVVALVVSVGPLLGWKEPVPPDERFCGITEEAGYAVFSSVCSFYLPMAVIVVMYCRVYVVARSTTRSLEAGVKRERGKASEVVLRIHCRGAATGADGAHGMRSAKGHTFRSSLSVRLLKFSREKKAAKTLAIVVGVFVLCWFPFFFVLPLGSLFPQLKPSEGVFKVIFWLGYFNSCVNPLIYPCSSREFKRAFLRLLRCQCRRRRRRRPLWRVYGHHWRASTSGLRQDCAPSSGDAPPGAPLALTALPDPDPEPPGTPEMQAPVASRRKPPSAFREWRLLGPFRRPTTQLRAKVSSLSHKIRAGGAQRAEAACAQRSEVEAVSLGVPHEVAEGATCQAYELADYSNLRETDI

[5] = molecular target: T3, α1A-AR (Homo sapiens, UniProt P35348); assay: Western blot analysis of α1A-AR level in α1A-AR stably transfected HEK293 cells; type: cell-based; conditions: for DC50: read-out: DC50 (concentration required for 50% protein degradation) of α1A-AR, α1A-AR stably transfected HEK293 cells, 12 h, Western blot; for effect on α1A-AR level (Western blot, in words): α1A-AR HEK293 cells, indicated concentrations 12 h, 3 μmol/L for indicated time
T3 sequence (P35348 1-466): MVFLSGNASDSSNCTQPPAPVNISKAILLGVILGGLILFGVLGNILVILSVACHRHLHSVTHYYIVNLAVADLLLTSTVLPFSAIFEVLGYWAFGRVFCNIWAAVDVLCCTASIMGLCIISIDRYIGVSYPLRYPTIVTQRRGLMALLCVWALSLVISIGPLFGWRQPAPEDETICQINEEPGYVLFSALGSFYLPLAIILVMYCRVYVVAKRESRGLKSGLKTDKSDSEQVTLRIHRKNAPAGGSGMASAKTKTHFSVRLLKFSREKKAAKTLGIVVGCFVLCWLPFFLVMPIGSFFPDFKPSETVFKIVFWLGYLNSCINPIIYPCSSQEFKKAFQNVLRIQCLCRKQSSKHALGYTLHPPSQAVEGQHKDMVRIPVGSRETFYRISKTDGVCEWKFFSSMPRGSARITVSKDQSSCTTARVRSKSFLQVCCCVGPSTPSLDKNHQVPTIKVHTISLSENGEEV

COc1cc2nc(N3CCN(C(=O)c4cn(CCOCCOCCOCC(=O)Nc5cccc6c5C(=O)N(C5CCC(=O)NC5=O)C6=O)nn4)CC3)nc(N)c2cc1OC (centres unmarked) [Compound 9c, 2-(2-(2-(2-(4-(4-(4-Amino-6,7-dimethoxyquinazolin-2-yl)piperazine-1-carbonyl)-1H-1,2,3-triazol-1-yl)ethoxy)ethoxy)ethoxy)-N-(2-(2,6-dioxopiperidin-3-yl)-1,3-dioxoisoindolin-4-yl)acetamide]
average tumor size and mass vs vehicle-treated group (in words) [1]: noticeably decreased | body weight (in words) ([1]; nude mice): without noticeable loss of body weight | effect on tumor growth (in words) ([1]; nude mice with PC-3 xenografts): significant antitumor effect; also recorded: significant suppression of tumor growth | degradation activity for α1B-AR (in words) [2]: no degradation activity | IC50 [3]: 6.12 µM | antiproliferation activity on PC-3 cells (in words) [3]: concentration-dependent antiproliferation activities | influence on α1D-AR level (in words) [4]: slight influence | Dmax ([5]; HEK293, read-out: maximal level of degradation (Dmax) of α1A-AR): 94% | time for α1A-AR level to recover to basal level after washout ([5]; after 12 h pretreatment with 10 μmol/L, cells washed thoroughly): approximately 24 h | α1A-AR degradation after bortezomib pretreatment (in words) ([5]; pretreatment of cells using bortezomib for more than 7 h): could no longer trigger the degradation | DC50 [5]: ~2.86 µM and 2.86 µM

COc1cc2nc(N3CCN(C(=O)c4cn(CCOCCOCCOCC(=O)Nc5cccc6c5C(=O)N(C5CCC(=O)N(C)C5=O)C6=O)nn4)CC3)nc(N)c2cc1OC (centres unmarked) [Compound 11, 2-(2-(2-(2-(4-(4-(4-Amino-6,7-dimethoxyquinazolin-2-yl)piperazine-1-carbonyl)-1H-1,2,3-triazol-1-yl)ethoxy)ethoxy)ethoxy)-N-(2-(1-methyl-2,6-dioxopiperidin-3-yl)-1,3-dioxoisoindolin4-yl)acetamide]
effect on α1A-AR level (Western blot, in words) [5]: incapable of inducing α1A-AR degradation

COc1cc2nc(N3CCN(C(=O)c4cn(CCOCC(=O)Nc5cccc6c5C(=O)N(C5CCC(=O)NC5=O)C6=O)nn4)CC3)nc(N)c2cc1OC (centres unmarked) [Compound 9a, 2-(2-(4-(4-(4-Amino-6,7-dimethoxyquinazolin-2-yl)piperazine-1-carbonyl)-1H-1,2,3-triazol-1-yl)ethoxy)-N-(2-(2,6-dioxopiperidin-3-yl)-1,3-dioxoisoindolin-4-yl)acetamide]
antiproliferation activity on PC-3 cells (in words) [3]: concentration-dependent antiproliferation activities | DC50 [5]: ~4.32 µM

COc1cc2nc(N3CCN(C(=O)c4ccco4)CC3)nc(N)c2cc1OC [Prazosin, prazosin, reference compound]
IC50 [3]: 11.7 µM

COc1cc2nc(N3CCN(C(=O)c4cn(CCOCCOCC(=O)Nc5cccc6c5C(=O)N(C5CCC(=O)NC5=O)C6=O)nn4)CC3)nc(N)c2cc1OC (centres unmarked) [Compound 9b, 2-(2-(2-(4-(4-(4-Amino-6,7-dimethoxyquinazolin-2-yl)piperazine-1-carbonyl)-1H-1,2,3-triazol-1-yl)ethoxy)ethoxy)-N-(2-(2,6-dioxopiperidin-3-yl)-1,3-dioxoisoindolin-4-yl)acetamide]
antiproliferation activity on PC-3 cells (in words) [3]: much less influence | effect on α1A-AR level (Western blot, in words) [5]: did not show too much effect
